The source made the active and inactive calls.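 How the source made its calls: active means virus titer falling by more than one log, over tenfold fewer virus than untreated infected wells; inactive means the rest.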
Test system: HEp-2 cells, RSV plaque reduction, virus titer
Experiment: RSV yield reduction in HEp-2 cells – cell-based, set 5, orthogonal assay for RSV inhibitor project, late-stage follow-up (AID 588791)
Details: stronger effect = lower value
Procedure, shortened: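 System: RSV Long-infected HEp-2 cells; times: compound exposure 48 h at 37 °C after infection; compound dosing: 0.5% DMSO final; also added: RSV Long strain at MOI 0.1, 2 h adsorption; measured by: plaque titration of harvested supernatants on fresh HEp-2, neutral red; buffer or medium: Avicel overlay, plaque stage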

Row | SMILES | log virus titer change (at 10 µM) | log virus titer change (titer change, at 2.5 µM) | log virus titer change (titer change, at 5 µM)
1 | CC(C)(C)c1ccc(Cn2c(=O)n(Cc3ccc(C(=O)NCC4COC4)cc3)c(=O)c3ccccc32)cc1 | -3.4 | 0.138 | -1.13
2 | CC(C)c1ccc(Cn2c(=O)n(Cc3ccc(C(=O)NCC4COC4)cc3)c(=O)c3ncccc32)cc1 | 0.144 (inactive) | 0.21 | 0.267
3 | CC(C)c1ccc(Cn2c(=O)n(Cc3ccc(C(=O)NCC4COC4)cc3)c(=O)c3cccnc32)cc1 | -2.72 | 0.155 | -0.572
4 | CC(C)c1ccc(Cn2c(=O)n(Cc3ccc(C(=O)NCC4COC4)cc3)c(=O)c3ccccc32)cc1 | -5.75 | -3.06 | -5.75

Reference: PubChem BioAssay AID588791 (Southern Research Specialized Biocontainment Screening …, 2011)
